Laboratory results published in ChEMBL document CHEMBL1795205, “The new 5- or 6-azapyrimidine and cyanuric acid derivatives of l-ascorbic acid bearing the free C-5 hydroxy or C-4 amino group at the ethylenic spacer: CD-spectral absolute configuration determination and biological activity evaluations” (Eur J Med Chem, 2011).

Key:
HeLa = experiment: Cytostatic activity against human HeLa cells assessed as inhibition of cell proliferation after 72 hrs by MTT assay; type: functional, cell-based
How it was run: (§1)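 Monolayer cells grown in DMEM with 10% FBS were seeded on day 0 at 3000–6000 cells/well, set by each line's doubling time. Agents were added the next step in five 10-fold dilutions (0.01–100) for 72 h, with DMSO ≤0.1% and a solvent control. MTT absorbance was converted to percentage growth versus untreated wells on the same plate. Where all PGs exceeded 50, the top concentration was reported as ">". ANOVA/Tukey, p<0.05.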

MCF7 = experiment: Cytostatic activity against human MCF7 cells assessed as inhibition of cell proliferation after 72 hrs by MTT assay; type: functional, cell-based; conditions: MCF7, 72 h; how it was run: as §1
HepG2 = experiment: Cytostatic activity against human HepG2 cells assessed as inhibition of cell proliferation after 72 hrs by MTT assay; type: functional, cell-based; conditions: HepG2, 72 h; how it was run: as §1
SW-620 = experiment: Cytostatic activity against human SW620 cells assessed as inhibition of cell proliferation after 72 hrs by MTT assay; type: functional, cell-based; conditions: SW-620, 72 h; how it was run: as §1
MIA PaCa-2 = experiment: Cytostatic activity against human MIAPaCa2 cells assessed as inhibition of cell proliferation after 72 hrs by MTT assay; type: functional, cell-based; conditions: MIA PaCa-2, 72 h; how it was run: as §1
WI-38 = experiment: Cytotoxicity against human WI38 cells assessed as inhibition of cell proliferation after 72 hrs by MTT assay; type: cell-based; conditions: WI-38, 72 h; how it was run: as §1

Structure (SMILES)	IC50 (HeLa) [µM]	IC50 (MCF7) [µM]	IC50 (HepG2) [µM]	IC50 (SW-620) [µM]	IC50 (MIA PaCa-2) [µM]	IC50 (WI-38) [µM]
NC1(CCn2ncc(=O)[nH]c2=O)OC(=O)C(OCc2ccccc2)=C1OCc1ccccc1 (racemic)	> 100	> 100	> 100	> 100	> 100	> 100
O=C1O[C@H]([C@@H](O)Cn2c(=O)[nH]c(=O)[nH]c2=O)C(OCc2ccccc2)=C1OCc1ccccc1	> 100	> 100	> 100	> 100	> 100	> 100
O=C1O[C@H]([C@@H](O)Cn2ccc(NC(=O)c3ccccc3)nc2=O)C(OCc2ccccc2)=C1OCc1ccccc1	35.9	4.79	62.2	> 100	> 100	8.82
Nc1ncn(CCC2(N)OC(=O)C(OCc3ccccc3)=C2OCc2ccccc2)c(=O)n1 (racemic)	> 100	> 100	> 100	> 100	> 100	> 100
NC1(CCn2c(=O)[nH]c(=O)[nH]c2=O)OC(=O)C(OCc2ccccc2)=C1OCc1ccccc1 (racemic)	77.1	84.9	> 100	> 100	> 100	> 100
Nc1ccn(C[C@H](O)[C@H]2OC(=O)C(OCc3ccccc3)=C2OCc2ccccc2)c(=O)n1	> 100	7.34	44.3	> 100	> 100	53.9
O=C1O/C(=C\Cn2c(=O)[nH]c(=O)[nH]c2=O)C(O)=C1O	> 100	> 100	> 100	> 100	> 100	35.3
Nc1ncn(C[C@H](O)[C@H]2OC(=O)C(OCc3ccccc3)=C2OCc2ccccc2)c(=O)n1	> 100	73.8	> 100	> 100	71.7	> 100
